Measured values reported in ChEMBL document CHEMBL4390648, “Chemical synthesis, crystal structure, versatile evaluation of their biological activities and molecular simulations of novel pyrithiobac derivatives” (Eur J Med Chem, 2019).
In brackets after ≈: the same amount, converted by molar mass. Activity calls are given as the source filed them. No cut-off for these calls is given here.

Key:
Ceratobasidium cereale [1] = test: Antifungal activity against Rhizoctonia cerealis assessed as reduction in growth at 50 mg/l by mycelium growth rate method relative to control; assay type: functional
Summary of the method: (§1)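 Mycelium growth rate method against S. sclerotiorum, P. capsici, P. piricola, R. cerealis, W. anthracnose and R. bakanae. Each compound tested at 50 mg/L, with chlorothalonil and PTB as controls. Relative inhibitory ratio (%) calculated from mycelial growth.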

Candida albicans [2] = test: Inhibition of Candida albicans AHAS catalytic subunit at 100 uM using pyruvate as substrate measured after 30 mins by colorimetric method relative to control
Summary of the method: (§2)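 Colorimetric assay in 50 mM potassium phosphate pH 7.0 with 50 mM pyruvate, 1 mM thiamine diphosphate, 10 mM MgCl2 and 10 μM FAD. Incubated 30 min at 37 °C for plant AHAS and 30 °C for fungal AHAS. Acetolactate formed was then quantified.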

[3] = system: Severe acute respiratory syndrome-related coronavirus; test: Inhibition of SARS coronavirus M protease using AVLQSGFRKK as substrate at 20 uM by FRET assay relative to control
Summary of the method: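 Purified SARS-CoV Mpro assayed by FRET. Protein, compound and substrate were preheated at 37 °C and oscillated. Fluorescence (ex 320/em 405 nm) was read every 5 s for 200 reads.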

Candida albicans [4] = test: Antifungal activity against Candida albicans isolate g5 grown in RPMI 1640 medium incubated for 24 hrs by microdilution method; assay type: functional; settings: isolate g5, 24 h
Summary of the method: (§3)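 C. albicans standard strain SC5314 and clinical isolates g5 and 17# tested by broth microdilution in YNB or RPMI 1640 medium. Plates incubated at 35 °C for up to 72 h, with visual readings taken at 24 h. MIC taken as the lowest concentration preventing visible growth.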

Candida albicans [5] = test: Antifungal activity against Candida albicans isolate 17 grown in YNB medium incubated for 24 hrs by microdilution method; assay type: functional; settings: isolate 17, 24 h; summary of the method: as §3
[6] = system: Brassica rapa subsp. oleifera; test: Herbicidal activity against Brassica campestris L assessed as inhibition of rape root growth at 10 mg/l root growth incubated for 48 hrs relative to control; assay type: functional
Summary of the method: (§4)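 Rape seeds soaked in distilled water for 4 h, then placed on filter paper wetted with inhibitor solution, 15 seeds per 6-cm dish. Germinated in the dark at 28 °C for 48 h. Mean length of 10 roots per plate measured.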

Arabidopsis thaliana [7] = test: Inhibition of Arabidopsis thaliana AHAS catalytic subunit using pyruvate as substrate at 100 uM measured after 30 mins by colorimetric method relative to control; summary of the method: as §2
Candida albicans [8] = test: Antifungal activity against Candida albicans SC5314 grown in RPMI 1640 medium incubated for 24 hrs by microdilution method; assay type: functional; settings: SC5314, 24 h; summary of the method: as §3
Phytophthora capsici = test: Antifungal activity against Phytophthora capsici assessed as reduction in growth at 50 mg/l by mycelium growth rate method relative to control; assay type: functional; summary of the method: as §1
Tobacco mosaic virus [9] = test: Antiviral activity against Tobacco mosaic virus inoculated in Nicotiana tabacum leaves assessed as passivation by measuring local lesion numbers at 100 mg/l pre-incubated with virus for 30 mins followed by inoculation and measured up to 4 days; assay type: functional
Summary of the method: (§5)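 Passivation assay: TMV mixed with an equal volume of compound solution for 30 min, then rubbed onto the left half of N. tabacum L. leaves. The right half received virus mixed with solvent as control. Local lesions counted 3–4 days after inoculation. Compounds tested at 500 or 100 mg/L.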

Sclerotinia sclerotiorum = test: Antifungal activity against Sclerotinia sclerotiorum assessed as reduction in growth at 50 mg/l by mycelium growth rate method relative to control; assay type: functional; summary of the method: as §1
[10] = system: Brassica rapa subsp. oleifera; test: Herbicidal activity against Brassica campestris L assessed as inhibition of rape root growth at 100 mg/l root growth incubated for 48 hrs relative to control; assay type: functional; summary of the method: as §4
Tobacco mosaic virus [11] = test: Antiviral activity against Tobacco mosaic virus inoculated in Nicotiana tabacum leaves assessed as passivation by measuring local lesion numbers at 500 mg/l pre-incubated with virus for 30 mins followed by inoculation and measured up to 4 days; assay type: functional; summary of the method: as §5
Fusarium fujikuroi = test: Antifungal activity against Gibberella fujikuroi assessed as reduction in growth at 50 mg/l by mycelium growth rate method relative to control; assay type: functional; summary of the method: as §1
Candida albicans [12] = test: Inhibition of Candida albicans AHAS catalytic subunit at 10 uM using pyruvate as substrate measured after 30 mins by colorimetric method relative to control; summary of the method: as §2
Ceratobasidium cereale [13] = test: Antifungal activity against Rhizoctonia cerealis assessed as reduction in growth mycelium growth rate method relative to control; assay type: functional, organism-based
Summary of the method: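 EC50 against R. cerealis derived from mycelium growth-rate inhibition over a concentration series, using a probit fit: Probit = m(log10[I] − log10[EC50]) + 5.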

[14] = system: Botryosphaeria berengeriana; test: Antifungal activity against Physalospora pyricola assessed as reduction in growth at 50 mg/l by mycelium growth rate method relative to control; assay type: functional; summary of the method: as §1
Arabidopsis thaliana [15] = test: Inhibition of Arabidopsis thaliana AHAS catalytic subunit using pyruvate as substrate at 10 uM measured after 30 mins by colorimetric method relative to control; summary of the method: as §2
Candida albicans [16] = test: Antifungal activity against Candida albicans isolate 17 grown in RPMI 1640 medium incubated for 24 hrs by microdilution method; assay type: functional; settings: isolate 17, 24 h; summary of the method: as §3
Candida albicans [17] = test: Antifungal activity against Candida albicans SC5314 grown in YNB medium incubated for 24 hrs by microdilution method; assay type: functional; settings: SC5314, 24 h; summary of the method: as §3
Candida albicans [18] = test: Antifungal activity against Candida albicans isolate g5 grown in YNB medium incubated for 24 hrs by microdilution method; assay type: functional; settings: isolate g5, 24 h; summary of the method: as §3
Colletotrichum = test: Antifungal activity against Colletotrichum (W. anthracnose) assessed as reduction in growth at 50 mg/l by mycelium growth rate method relative to control; assay type: functional; summary of the method: as §1
Mythimna separata = test: Insecticidal activity against Mythimna separata assessed as larval mortality at 600 mg/l by leaf-dip method; assay type: functional

| Structure (SMILES) | inhibition at 50 µg/mL (Ceratobasidium cereale [1]) | inhibition (Candida albicans [2]) | inhibition [3] | MIC (Candida albicans [4]) | MIC (Candida albicans [5]) | inhibition (INH) [6] | inhibition (Arabidopsis thaliana [7]) | MIC (Candida albicans [8]) | inhibition at 50 µg/mL (Phytophthora capsici) | inhibition at 50 µg/mL (Sclerotinia sclerotiorum) | inhibition (INH) [10] | inhibition at 500 µg/mL (Tobacco mosaic virus [11]) | inhibition at 50 µg/mL (Fusarium fujikuroi) | inhibition (Candida albicans [12]) | inhibition at 50 µg/mL [14] | inhibition (Arabidopsis thaliana [15]) | MIC (Candida albicans [16]) | MIC (Candida albicans [17]) | MIC (Candida albicans [18]) | inhibition at 50 µg/mL (Colletotrichum) | further results |
| --- | --- | --- | --- | --- | --- | --- | --- | --- | --- | --- | --- | --- | --- | --- | --- | --- | --- | --- | --- | --- | --- |
| COc1nc(OC)nc(Oc2cccc(I)c2)n1 | 90.5% | 29.4% | 0% | > 100 µg/mL | > 100 µg/mL | 80.2% | 84.7% | > 100 µg/mL | 33.3% | 66.7% | 88.1% | 17.1% | 6.1% | 0% | 59.4% | 8.9% | > 100 µg/mL | > 100 µg/mL | > 100 µg/mL | 23.8% | inhibition (Tobacco mosaic virus [9]): inactive; EC50 (Ceratobasidium cereale [13]): 10.9 µg/mL (≈ 30.4 µM) |
| COc1cc(OC)nc(Sc2ccc(C(=O)O)cc2F)n1 | 91.7% | 91.7% | 26.8% | > 100 µg/mL | > 100 µg/mL | 48% | 100% | > 100 µg/mL | 58.3% | 83.3% | 82.2% | 46.5% | 48.5% | 81.7% | 50% | 40% | > 100 µg/mL | > 100 µg/mL | > 100 µg/mL | 40.5% | inhibition at 100 µg/mL (Tobacco mosaic virus [9]): 6.8%; mortality at 600 µg/mL (Mythimna separata): 30%; EC50 (Ceratobasidium cereale [13]): 11.8 µg/mL (≈ 38 µM) |
| N#Cc1c(Cl)c(Cl)c(Cl)c(C#N)c1Cl [CHLOROTHALONIL] | 96.8% |  |  |  |  |  |  |  | 80.8% | 87.6% |  |  | 75.4% |  | 92.5% |  |  |  |  | 78.6% | EC50 (Ceratobasidium cereale [13]): 5.3 µg/mL (≈ 19.9 µM) |
| COc1cc(OC)nc(Sc2ccc(C(=O)O)cc2Br)n1 | 96.4% | 94.6% | 0% | > 100 µg/mL | 12.5 µg/mL (≈ 33.7 µM) | 0% | 100% | > 100 µg/mL | 42.7% | 50% | 26.4% | 0% | 39.4% | 70.7% | 51.6% | 48.9% | > 100 µg/mL | 25 µg/mL (≈ 67.3 µM) | 25 µg/mL (≈ 67.3 µM) | 45.2% | inhibition (Tobacco mosaic virus [9]): inactive; mortality at 600 µg/mL (Mythimna separata): 50%; EC50 (Ceratobasidium cereale [13]): 11.4 µg/mL (≈ 30.7 µM) |
| COc1cc(OC)nc(Sc2ccc(C(=O)O)cc2Cl)n1 | 89.3% | 85% | 0% | > 100 µg/mL | > 100 µg/mL | 30.6% | 100% | > 100 µg/mL | 41.7% | 83.3% | 73.4% | 0% | 60.6% | 62.3% | 76.6% | 31.4% | > 100 µg/mL | > 100 µg/mL | > 100 µg/mL | 28.6% | inhibition (Tobacco mosaic virus [9]): inactive; mortality at 600 µg/mL (Mythimna separata): 50%; EC50 (Ceratobasidium cereale [13]): 9.2 µg/mL (≈ 28.2 µM) |
| COc1cc(OC)nc(Sc2ccc(Cl)cc2C(=O)O)n1 | 89.3% | 96.6% | 4.6% | > 100 µg/mL | > 100 µg/mL | 0% | 100% | > 100 µg/mL | 41.7% | 63.9% | 54.5% | 0% | 48.5% | 80.6% | 40.6% | 34% | > 100 µg/mL | > 100 µg/mL | > 100 µg/mL | 52.4% | inhibition (Tobacco mosaic virus [9]): inactive; mortality at 600 µg/mL (Mythimna separata): 5%; EC50 (Ceratobasidium cereale [13]): 14.1 µg/mL (≈ 43.2 µM) |
| COc1nc(OC)nc(Sc2ccc(C#N)cc2Br)n1 | 94% | 68.6% | 39.3% | > 100 µg/mL | > 100 µg/mL | 0% | 98.3% | > 100 µg/mL | 8.3% | 13.9% | 25% | 0% | 51.5% | 32.1% | 56.3% | 53.1% | > 100 µg/mL | > 100 µg/mL | > 100 µg/mL | 19% | inhibition (Tobacco mosaic virus [9]): inactive; mortality at 600 µg/mL (Mythimna separata): 30%; EC50 (Ceratobasidium cereale [13]): 12.4 µg/mL (≈ 35.1 µM) |
| COc1nc(OC)nc(Sc2ccc(C(=O)O)cc2Br)n1 | 58.3% | 92.4% | 25% | > 100 µg/mL | > 100 µg/mL | 0% | 30% | > 100 µg/mL | 41.7% | 77.8% | 34.3% | 21.4% | 57.6% | 50.1% | 46.9% | 22.4% | > 100 µg/mL | > 100 µg/mL | > 100 µg/mL | 35.7% | inhibition (Tobacco mosaic virus [9]): inactive; mortality at 600 µg/mL (Mythimna separata): 10% |
| COc1nc(OC)nc(Sc2cccc(Cl)c2C#N)n1 | 27.4% | 59.5% | 76.6% | > 100 µg/mL | > 100 µg/mL | 0% | 79.3% | > 100 µg/mL | 33.3% | 50% | 17.4% | 0% | 21.2% | 38.9% | 51.6% | 19.8% | > 100 µg/mL | > 100 µg/mL | > 100 µg/mL | 40.5% | inhibition (Tobacco mosaic virus [9]): inactive; mortality at 600 µg/mL (Mythimna separata): 5% |
